Bioassay records from PubChem.
Sampled rows, rich in hits. Any-hit rate of the full collection: about 3.1%.
Myeloid diff MLP – promotes myeloid progenitor differentiation; ER-HoxA9 myeloid progenitors, lysozyme-GFP differentiation, flow cytometry; 360,000 tested, 1% active; AID 624256; calls only at 10 µM;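 active means normalized GFP-positive differentiation at or above the plate's own cutoff, the solvent-only control mean plus 3 SD; inconclusive means no clear call, values can overlap the other calls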;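 further: cells exposed to compound for four days before flow analysis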
core dimer inh – HCV core protein dimerization inhibition. TR-FRET GST/Flag-core106 dimerization, 1536-well. inhibition, % at 5 µM. 300,000 tested, 0.33% active. AID 1899;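 active means inhibition above the mean of all tested compounds plus 3 SD, set per screening campaign, cut at about 45% in these data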
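Material: Tagged HCV core106 pair (GST and Flag) | Amount: GST-core106 13.5 nM, Flag-core106 17 nM | Medium: KF-containing HEPES buffer, pH 7.45, DTT, CHAPS, BSA | Reagent: Eu donor and XL665 acceptor anti-tag antibodies | Schedule: 4 h at 22.5 °C | Technique: Time-resolved FRET, ex 340 nm, em 617 and 671 nm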
CTSL1 counter – counter-screen for PFM18AAP inhibitors: inhibitors of F. hepatica cathepsin L1; 300,000 tested, 0.49% active; inhibition, % at 5.96 µM; AID 1906; recombinant F. hepatica cathepsin L1, Z-Leu-Arg-MCA fluorescence;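 active means inhibition above the mean of all tested compounds plus 3 SD, set per screening campaign, cut at about 17% in these data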;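 further: 0% = plate median of test compound wells and 100% = 1 µM Z-Phe-Ala-diazomethylketone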
PP5 primary – PP5 (human) phosphatase inhibition; P53041; purified PP5c, OMFP substrate fluorescence; inhibition, % at 6.7 µM; 320,000 tested, 0.18% active;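 active means inhibition above the campaign's mean inhibition across all tested compounds plus 3 SD, cut at about 9.5% in these data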;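 further: 0% = DMSO only and 100% = 100 µM cantharidin control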
Target sequence (P53041 whole entry, looked up): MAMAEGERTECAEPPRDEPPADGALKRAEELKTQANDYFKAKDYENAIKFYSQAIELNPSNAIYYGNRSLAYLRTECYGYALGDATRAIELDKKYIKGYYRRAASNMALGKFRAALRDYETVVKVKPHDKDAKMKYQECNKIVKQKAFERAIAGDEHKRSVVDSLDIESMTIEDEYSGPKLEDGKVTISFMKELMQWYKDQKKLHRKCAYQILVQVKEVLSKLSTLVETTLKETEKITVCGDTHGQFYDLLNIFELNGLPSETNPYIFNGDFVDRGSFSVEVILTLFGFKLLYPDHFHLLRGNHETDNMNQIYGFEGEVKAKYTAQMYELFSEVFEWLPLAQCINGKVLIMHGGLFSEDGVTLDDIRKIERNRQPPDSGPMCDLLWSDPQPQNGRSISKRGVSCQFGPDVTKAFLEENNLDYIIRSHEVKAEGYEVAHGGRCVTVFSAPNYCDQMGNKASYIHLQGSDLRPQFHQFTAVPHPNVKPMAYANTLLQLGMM
NadD block – NadD (S. aureus) enzyme inhibition. purified NadD enzyme, colorimetric absorbance read-out. inhibition, % at 20 µM. 360,000 tested, 0.78% active; in the data active means inhibition above about 26%
PP1 inh – blocks human PP1-alpha phosphatase, a PP5 counter-screen; P62136; purified PP1alpha, OMFP fluorescence; inhibition, % at 6.7 µM; 320,000 tested, 0.9% active; AID 2235;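 active means inhibition above the mean inhibition of all tested compounds plus 3 SD, computed separately for each screening campaign, cut at about 15% in these data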
Numbers without * were called inactive; i = inactive; ? = inconclusive; · = no result shown; + = active, no number.

SMILES | Myeloid diff MLP | core dimer inh | CTSL1 counter | PP5 primary | NadD block | PP1 inh
CCC(=O)N1C(C(=O)N2CCCC2)CSC1c1ccc(OC)cc1 (centres undefined) | i | 0 | -1 | 3 | 4 | -3
CCc1noc(C)c1C(=O)N(CC)CC(=O)NCc1ccc(F)cc1 | i | · | · | · | -9 | ·
CC(C)(C)C(=O)c1sc2nc(-c3cccs3)cc(C(F)(F)F)c2c1N | + | -2 | -3 | 2 | -2 | -1
CSc1cccc(CN2CCC(Oc3ccc(C(=O)N4CCCCC4)cc3)CC2)c1 | i | -3 | 3 | 1 | 4 | -1
COc1ccc(Nc2c(-c3cc4ccccc4o3)nc3nc(C)cc(C)n23)cc1 | i | · | · | · | 16 | ·
O=C(Nc1ccc(N2CCN(C(=O)c3cccs3)CC2)cc1)c1ccccc1F | + | -6 | -5 | 3 | -1 | 0
O=C(O)c1cccc2cccc(-c3c4ccc(=O)c(O)c-4oc4c(O)c(O)ccc34)c12 | i | · | · | · | 83* | ·
COc1cc(NC(=O)CN2CCN(CC(=O)Nc3ccccc3OC)CC2)cc(OC)c1 | i | 1 | 1 | 8 | -11 | 3
CCN(CC)Cc1c(C(=O)N/N=C/c2ccc(OCc3ccccc3C)cc2)nnn1-c1nonc1N | i | 11 | 3 | 4 | 6 | 16*
CC1=C(C(=O)Nc2cccc(C(=O)NC3CCCC(C)C3C)c2)SCCO1 (centres undefined) | + | 6 | 0 | 1 | -3 | 0
CCn1cc(C(=O)NCc2ccco2)c(=O)c2cc(S(=O)(=O)N3CC(C)CC(C)C3)ccc21 (centres undefined) | + | 11 | -1 | 2 | 0 | 1
COc1ccc2cc1Oc1ccc(cc1)C[C@H]1c3c(cc(OC)c4c3Oc3c(ccc5c3[C@H](C2)N(C)CC5)O4)CCN1C | ? | · | · | · | 13 | ·
CCN(Cc1ccccc1)S(=O)(=O)c1ccc(C(=O)N(CCCN(C)C)c2nc3cc(C)cc(C)c3s2)cc1 | · | -10 | -4 | 4 | 3 | 16*
Cc1cc(C)nc(SCc2ccc(C(=O)N/N=C/c3ccncc3)cc2)n1 | i | 4 | 1 | 0 | -6 | -3
CCN1C[C@@H]2[C@@H]3C(=O)N(Cc4ccccc4)C(=O)[C@@H]3[C@](C)(C1=O)N2C(=O)c1ccc(C(F)(F)F)cc1 | i | · | · | · | -6 | ·
O=C(N/N=C/c1ccc(F)cc1)c1cc(-c2ccccn2)nc2ccccc12 | i | · | · | · | 1 | ·
C=CCn1c(Cc2ccc(OCC)cc2)nnc1SCC(N)=O | + | -5 | -7 | 1 | -1 | -1
CN1CCN(c2cc(N3CCN(C(=O)c4ccco4)CC3)c3c4c(onc24)-c2ccccc2C3=O)CC1 | i | -28 | -1 | -2 | 34* | -1
N#C/C(=C\c1ccccn1)c1nc2ccccc2s1 | + | -1 | 10 | -1 | 1 | 0
Cc1ccc(C(=O)N/C(=C/c2ccco2)C(=O)OCN2C(=O)c3ccccc3C2=O)cc1 | i | 7 | 43* | 0 | 5 | -2
O=C(c1ccccc1)N1CCN(C(=O)c2cccnc2)CC1 | + | -12 | 1 | 1 | 2 | -1
Cc1cnc(NC(=O)C2(C)CCN2C(=O)C(C)C)s1 (centres undefined) | i | · | · | · | -2 | ·
CCC1(CC)NC(=O)N(CC(=O)Nc2ccc(C)cc2C)C1=O | i | · | · | · | -3 | ·
CCc1ccc(S(=O)(=O)/N=C2\C=CC(=O)c3ccccc32)cc1 | · | 32 | -2 | 2 | · | 5
COC(=O)c1ccc(C2C(C(=O)c3ccco3)=C(O)C(=O)N2c2cc(C)on2)cc1 (centres undefined) | i | 11 | 11 | -1 | 6 | 7
SMILES | Myeloid diff MLP | core dimer inh | CTSL1 counter | PP5 primary | NadD block | PP1 inh
CC1(C)CN(c2ccsc2C(=O)O)C1=O | i | 1 | 26* | -4 | 1 | 2
COC(=O)/C(=C/c1ccco1)NC(=O)c1ccccc1 | i | -14 | 2 | 0 | 4 | 2
COc1ccc(-c2nnc3sc(-c4ccco4)nn23)cc1OC | i | -1 | 0 | 3 | 3 | -1
COc1ccc(C(=O)Nc2ccccc2C(=O)N(Cc2ccco2)C(C(N)=O)C(C)C)cc1 (centres undefined) | i | 3 | 38* | 0 | -8 | 2
Cc1cc(C)c2c(c1)[C@@H]1C=CC[C@@H]1[C@H](c1ccc(S(=O)(=O)N3CCOCC3)cc1)N2 | i | 84* | -1 | -2 | 17 | 8
COc1ccc(C2=Nn3c([n+](C)c4ccccc43)SC2)cc1 | ? | -2 | 8 | 3 | -4 | -4
COc1ccc(CNC(=O)CSc2ncn[nH]2)cc1OC | + | -17 | 2 | -1 | -1 | 0
c1coc(-c2ccnc3nc(-n4cccc4)nn23)c1 | i | 56* | 8 | -1 | 11 | 4
COc1ccc(NC(=O)[C@H](C)NC(=O)C2CCN(S(=O)(=O)c3ccc(C)cc3)CC2)cc1OC | i | -2 | -3 | 2 | 1 | 5
CCOc1ccc(S(=O)(=O)Nc2cccc(-c3ccc(N4CCCCCC4)nn3)c2)cc1 | i | 24 | 3 | 2 | 24 | 6
CCCCN1Cc2ccccc2Oc2cc(Br)ccc2S1(=O)=O | + | · | · | · | -3 | ·
C=CCn1c(SCC(=O)NCC(c2ccccc2)N(C)C)nnc1C1CCCCC1 (centres undefined) | i | · | · | 3 | 6 | 0
COc1ccc(NC(=O)C(CCCCNC(=O)OC(C)(C)C)NC(=O)OCc2ccccc2)cc1 (centres undefined) | i | -7 | -1 | 6 | 10 | 2
CC(C)(C)c1ccc(Oc2ccc(NC(=O)c3ccco3)cn2)cc1 | + | -4 | 0 | 0 | -2 | 0
Cc1ccc([N+](=O)[O-])cc1NC(=O)c1cccnc1 | i | 6 | -3 | 0 | -5 | -2
COc1cc(C#Cc2c(-c3cncn3C)n(C)c3ccc(-c4ccc(CN5CCOCC5)cc4)cc23)cc(OC)c1 | i | · | · | · | 20 | ·
O=C(COC(=O)c1cc(S(=O)(=O)N2CCOCC2)ccc1Cl)c1ccc[nH]1 | + | · | · | · | -7 | ·
NC(=S)NC1CCS(=O)(=O)C1 (centres undefined) | i | -3 | 24* | -2 | 0 | 0
COc1ccc(/C=N\NC(=O)c2cc(O)c(O)c(O)c2)cc1CN1CCN(c2ccc(F)cc2)CC1 | i | 1 | -1 | 4 | 41* | 4
Cc1ccc(C2C(N)C(=O)N2c2ccc(C)cc2)cc1 (centres undefined) | i | 4 | 7 | -1 | 1 | 0
Cc1ccc(S(=O)(=O)Nc2nc3ccccc3s2)cc1 | i | 6 | -4 | 3 | -6 | 4
Cc1ccc(NS(=O)(=O)c2cc([N+](=O)[O-])ccc2N/N=C/c2sc(N3CCOCC3)nc2-c2ccccc2)c(C)c1 | + | 9 | 3 | 1 | 11 | -2
COc1ccc(-c2cc(C(=O)Nc3cc(S(N)(=O)=O)ccc3C)c3ccccc3n2)cc1OC | i | 3 | 22* | 4 | 5 | 3
O=C1N/C(=C\c2ccccc2)c2ccccc21 | + | -4 | 3 | 0 | -5 | -2
